Laboratory results taken from ChEMBL document CHEMBL1138107, “Novel non-nucleobase inhibitors of Staphylococcus aureus DNA polymerase IIIC” (Bioorg Med Chem Lett, 2006).
In brackets after ≈: the same amount, converted by molar mass. Activity calls are given as the source filed them. No cut-off for these calls is given here.

How the values were obtained:
Staphylococcus aureus [1] = assay: Antimicrobial activity against Staphylococcus aureus (RN4220); format: functional
HeLa = assay: Cytotoxicity against HeLa cell line by MTS assay; format: functional, cell-based; conditions: Homo sapiens
How it was run: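 HeLa cells (2 × 10⁴/well) in DMEM with 1% bovine growth serum were exposed to compound at 100, 50, 25 and 12.5 for 18 h at 37 °C under 5% CO₂. Viability was read as MTS reduction to formazan, by absorbance at 490 nm.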

[2] = target: T1, DNA polymerase III PolC-type (Staphylococcus aureus) (UniProt P0C1P9); assay: Inhibition of DNA polymerase3C from Staphylococcus aureus at 100 uM
T1 sequence (whole entry): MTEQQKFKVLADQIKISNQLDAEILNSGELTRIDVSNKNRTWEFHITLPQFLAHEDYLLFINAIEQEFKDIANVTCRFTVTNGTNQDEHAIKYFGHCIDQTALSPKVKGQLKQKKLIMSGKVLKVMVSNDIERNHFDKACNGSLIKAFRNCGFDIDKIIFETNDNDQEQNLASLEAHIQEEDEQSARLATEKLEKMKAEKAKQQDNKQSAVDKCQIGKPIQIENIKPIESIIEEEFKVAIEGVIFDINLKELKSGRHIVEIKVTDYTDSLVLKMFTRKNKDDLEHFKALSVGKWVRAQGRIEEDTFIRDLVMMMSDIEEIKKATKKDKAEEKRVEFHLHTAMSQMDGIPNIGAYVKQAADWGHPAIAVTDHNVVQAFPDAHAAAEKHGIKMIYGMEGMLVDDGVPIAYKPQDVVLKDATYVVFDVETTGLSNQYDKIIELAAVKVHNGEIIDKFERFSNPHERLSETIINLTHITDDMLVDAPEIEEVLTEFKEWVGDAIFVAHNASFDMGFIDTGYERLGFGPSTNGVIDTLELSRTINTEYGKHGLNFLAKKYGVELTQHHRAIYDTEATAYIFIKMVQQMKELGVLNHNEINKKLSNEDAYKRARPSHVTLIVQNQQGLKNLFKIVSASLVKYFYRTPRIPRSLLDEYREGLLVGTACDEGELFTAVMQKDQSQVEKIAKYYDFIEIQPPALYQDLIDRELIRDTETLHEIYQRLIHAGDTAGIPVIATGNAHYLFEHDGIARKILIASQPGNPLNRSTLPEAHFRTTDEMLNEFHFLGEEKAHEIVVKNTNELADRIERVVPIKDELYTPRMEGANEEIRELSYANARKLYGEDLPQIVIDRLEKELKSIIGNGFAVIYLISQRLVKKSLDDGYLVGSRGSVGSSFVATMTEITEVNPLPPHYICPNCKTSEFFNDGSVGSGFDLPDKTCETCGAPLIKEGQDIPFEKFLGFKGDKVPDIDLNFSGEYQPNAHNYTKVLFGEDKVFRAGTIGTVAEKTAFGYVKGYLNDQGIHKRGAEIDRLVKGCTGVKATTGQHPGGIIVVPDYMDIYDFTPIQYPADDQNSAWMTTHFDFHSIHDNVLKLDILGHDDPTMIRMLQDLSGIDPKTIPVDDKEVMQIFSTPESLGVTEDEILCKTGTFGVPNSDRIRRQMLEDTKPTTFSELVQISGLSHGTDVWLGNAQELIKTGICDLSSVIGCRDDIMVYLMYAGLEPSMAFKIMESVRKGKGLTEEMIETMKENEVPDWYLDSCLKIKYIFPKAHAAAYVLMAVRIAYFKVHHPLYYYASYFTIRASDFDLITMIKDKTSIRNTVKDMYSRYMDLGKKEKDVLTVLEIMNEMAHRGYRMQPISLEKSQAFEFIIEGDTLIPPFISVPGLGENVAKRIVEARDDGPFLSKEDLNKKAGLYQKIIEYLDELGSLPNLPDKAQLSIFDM
How it was run: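 PolC oligonucleotide-primed incorporation of [³H]dTTP was run with 125 ng purified enzyme for 30 min at 37 °C. It was quenched with EDTA, filter-bound on DE81 and counted by liquid scintillation. Compounds were screened in triplicate at 10, 50 and 100.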

[3] = target: T2, DNA polymerase III PolC-type (Staphylococcus aureus, UniProt P0C1P9); assay: Inhibition of DNA polymerase3C from Staphylococcus aureus
T2 sequence (P0C1P9 whole entry): T1 sequence (whole entry)
How it was run: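 Purified PolC (125 ng) started the reaction with a double-stranded oligonucleotide substrate, dATP, dCTP, low dGTP and [³H]dTTP (1 Ci/mmol) in Tris-HCl pH 7.5 buffer with glycerol, EDTA, DTT, IgG and 8 mM MgCl₂. Incubation was 30 min at 37 °C, stopped with 20 mM EDTA, then spotted on DE81 filters, washed and counted by scintillation. IC50 came from a 12-point, roughly 2-fold serial dilution, run in triplicate.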

Staphylococcus aureus [4] = assay: Antimicrobial activity against Staphylococcus aureus (RN4220) in presence of 50% of human serum; format: functional
Staphylococcus aureus [5] = assay: Inhibition of DNA replication utilizing Staphylococcus aureus replication proteins in presence of reduced dATP concentrations; format: functional, organism-based
How it was run: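 The replication assay used a singly primed circular ssM13 template copied by S. aureus PolC, with β clamp, δδ′/τ clamp loader and SSB. [³H]dTTP incorporation was measured in streptavidin-coated scintillation plates, with the dATP concentration reduced to sensitize the assay to dATP analogs.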

Hepatocyte = assay: Cytotoxicity against human hepatocytes by measure of ATP production at 100 uM; format: functional, cell-based
How it was run: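 Cryopreserved primary human hepatocytes (1 × 10⁴/well) in Krebs–Henseleit buffer were incubated with compound at 100, 50, 25 and 12.5 for 2 h at 37 °C under 5% CO₂. ATP content was then measured by luminescence after adding luciferin and luciferase.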

Row | SMILES | MIC (Staphylococcus aureus [1]; read-out: MIC) [µg/mL] | inhibition [2] [%] | IC50 [3] [µM] | MIC (Staphylococcus aureus [4]) [µg/mL] | IC50 (Staphylococcus aureus [5]) [µM] | MIC (Staphylococcus aureus [1]) [µg/mL] | Activity (HeLa) | Activity (Hepatocyte)
1 | COc1ccc(OCCCc2c(O)nc(Nc3ccc4c(c3)CCC4)[nH]c2=O)cc1 | – | – | 11.6 | – | – | – | – | –
2 | OCCCc1c(O)nc(Nc2ccc3c(c2)CCC3)nc1O | 128 (≈ 425 µM) | 74 | – | – | – | – | Not toxic | –
3 | COC(=O)c1ccc(OCCCc2c(O)nc(Nc3ccc4c(c3)CCC4)nc2O)cc1 | 64 (≈ 147 µM) | 74 | – | – | – | – | Not toxic | –
4 | CCCc1cnc(Nc2ccc3c(c2)CCC3)nc1O | > 128 | 7 | – | > 128 | – | – | Not toxic | –
5 | Nc1nc(Nc2ccc3c(c2)CCC3)nc(O)c1Cc1ccccc1 | > 128 | 17 | – | > 128 | > 100 | – | Not toxic | –
6 | CCc1cc(Nc2nc(N)c(CCCc3ccccc3)c(O)n2)ccc1C | > 128 | 12 | – | > 128 | 7.9 | – | Not toxic | –
7 | C=CCc1c(N)nc(Nc2ccc(C)c(CC)c2)[nH]c1=O | – | – | 164 | – | – | – | – | –
8 | N#Cc1ccc(OCCCc2c(O)nc(Nc3ccc4c(c3)CCC4)[nH]c2=O)cc1 | – | – | 5.6 | – | – | – | – | –
9 | O=c1[nH]c(Nc2ccc3c(c2)CCC3)nc(O)c1CCCc1ccccc1 | – | – | 3 | – | – | – | – | –
10 | Oc1nc(Nc2ccc3c(c2)CCC3)nc(O)c1CCCCc1ccccc1 | > 128 | 35 | – | – | – | – | Not toxic | –
11 | C=CCc1c(Cl)nc(Nc2ccc3c(c2)CCC3)[nH]c1=O | – | – | 2.3 | – | – | – | – | –
12 | Nc1cc(O)nc(Nc2ccc3c(c2)CCC3)n1 | > 128 | 5 | – | > 128 | – | – | Not toxic | –
13 | CCc1cc(Nc2nc(N)c(Cc3ccccc3)c(O)n2)ccc1C | > 128 | 3 | – | > 128 | 9.7 | – | Not toxic | –
14 | O=[N+]([O-])c1ccc(OCCCc2c(O)nc(Nc3ccc4c(c3)CCC4)nc2O)nc1 | 64 (≈ 151 µM) | 85 | 5.1 | – | – | – | Not toxic | –
15 | C=CCc1c(O)nc(Nc2ccc3c(c2)CCC3)nc1OC | 128 (≈ 430 µM) | 33 | – | > 128 | – | – | Not toxic | –
16 | Nc1ccc(OCCCc2c(O)nc(Nc3ccc4c(c3)CCC4)nc2O)cc1 | > 64 | 83 | – | – | – | – | Not toxic | –
17 | Nc1nc(Nc2ccc3c(c2)CCC3)nc(O)c1CCCc1ccccc1 | > 128 | -0 | – | > 128 | > 100 | – | Not toxic | –
18 | COc1cc(C#N)ccc1OCCCc1c(O)nc(Nc2ccc3c(c2)CCC3)nc1O | 16 (≈ 37 µM) | 95 | 3 | – | – | – | Not toxic | inactive
19 | Oc1nc(Nc2ccc3c(c2)CCC3)nc(O)c1CCCN1CCCCC1 | 128 (≈ 347 µM) | 69 | – | – | – | – | Not toxic | –
20 | O=C(O)c1ccc(OCCCc2c(O)nc(Nc3ccc4c(c3)CCC4)nc2O)cc1 | > 128 | 90 | – | – | – | – | Not toxic | –
21 | C=CCc1c(O)nc(Nc2ccc3c(c2)CCC3)nc1O | 16 (≈ 56.5 µM) | 65 | – | > 128 | – | – | Not toxic | inactive
22 | Nc1ccc(OCCCc2c(O)nc(Nc3ccc4c(c3)CCC4)[nH]c2=O)cc1 | – | – | 9 | – | – | – | – | –
23 | CCc1cc(Nc2nc(N)cc(O)n2)ccc1C | – | 36 | 104 | 32 | 28 | 16 (≈ 65.5 µM) | Not toxic | –
24 | C=CCc1c(O)nc(Nc2ccc(C)c(CC)c2)[nH]c1=O | – | – | 7.7 | – | – | – | – | –
25 | COc1ccc(OCCCc2c(O)nc(Nc3ccc4c(c3)CCC4)nc2O)cc1 | 16 (≈ 39.3 µM) | 81 | – | – | – | – | Not toxic | –
26 | C=CCc1c(O)nc(Nc2ccc3c(c2)CCC3)[nH]c1=O | – | – | 31 | – | – | – | – | –
27 | O=c1[nH]c(Nc2ccc3c(c2)CCC3)nc(O)c1CCCOc1ccc([N+](=O)[O-])cc1 | – | – | 2.6 | – | – | – | – | –
28 | NCCCc1c(O)nc(Nc2ccc3c(c2)CCC3)nc1O | > 128 | 40 | – | – | – | – | Not toxic | –

Continued, in another order:

Row | MIC (Staphylococcus aureus [1]; read-out: MIC) [µg/mL] | inhibition [2] [%] | IC50 [3] [µM] | MIC (Staphylococcus aureus [4]) [µg/mL] | IC50 (Staphylococcus aureus [5]) [µM] | MIC (Staphylococcus aureus [1]) [µg/mL] | SMILES | Activity (HeLa) | Activity (Hepatocyte)
29 | 8 (≈ 24 µM) | 90 | 37 | – | – | – | Oc1nc(Nc2ccc3c(c2)CCC3)nc(O)c1Cc1ccccc1 | Not toxic | –
30 | 16 (≈ 42.1 µM) | 46 | – | > 128 | – | – | Oc1nc(Nc2ccc3c(c2)CCC3)nc(Cl)c1CCCc1ccccc1 | Not toxic | –
31 | 16 (≈ 38.2 µM) | 81 | – | – | – | – | CCc1cc(Nc2nc(O)c(CCCc3ccc(C#N)cc3OC)c(O)n2)ccc1C | Not toxic | –
32 | 16 (≈ 44 µM) | 74 | – | – | – | – | Oc1nc(Nc2ccc3c(c2)CCC3)nc(O)c1CCOc1ccccc1 | Not toxic | –
33 | 4 (≈ 9.47 µM) | 70 | – | – | – | – | O=[N+]([O-])c1ccc(OCCCc2c(O)nc(Nc3ccc4c(c3)CCC4)nc2O)cc1 | Not toxic | –
34 | 16 (≈ 51.4 µM) | 89 | – | – | – | – | C=CCCCc1c(O)nc(Nc2ccc3c(c2)CCC3)nc1O | Not toxic | –
35 | 16 (≈ 49.2 µM) | 81 | – | – | – | – | C=CCCCCc1c(O)nc(Nc2ccc3c(c2)CCC3)nc1O | Not toxic | –
36 | 8 (≈ 26.9 µM) | 87 | 17.9 | – | – | – | C=CCCc1c(O)nc(Nc2ccc3c(c2)CCC3)nc1O | Not toxic | –
37 | 8 (≈ 28.1 µM) | 32 | – | 32 | 7.7 | – | C=CCc1c(N)nc(Nc2ccc(C)c(CC)c2)nc1O | Not toxic | –
38 | 8 (≈ 17.7 µM) | 72 | – | – | – | – | COc1cc(OCCCc2c(O)nc(Nc3ccc4c(c3)CCC4)nc2O)ccc1[N+](=O)[O-] | Not toxic | –
39 | 8 (≈ 19.9 µM) | 91 | – | – | – | – | N#Cc1ccc(OCCCc2c(O)nc(Nc3ccc4c(c3)CCC4)nc2O)cc1 | Not toxic | –
40 | 8 (≈ 20.4 µM) | 67 | 14 | – | – | – | Oc1nc(Nc2ccc3c(c2)CCC3)nc(O)c1CCCCOc1ccccc1 | Not toxic | –
41 | 8 (≈ 23 µM) | 68 | 18 | – | – | – | Oc1nc(Nc2ccc3c(c2)CCC3)nc(O)c1CCc1ccccc1 | Not toxic | –
42 | 8 (≈ 23.9 µM) | 94 | 4 | – | – | – | CCc1cc(Nc2nc(O)c(Cc3ccccc3)c(O)n2)ccc1C | Not toxic | inactive
43 | 1 (≈ 3.31 µM) | 53 | – | > 128 | – | – | C=CCc1c(O)nc(Nc2ccc3c(c2)CCC3)nc1Cl | Not toxic | –
